# ChEMBL document CHEMBL4825662 (J Med Chem, 2021)
# Tests used:
# [1] = system: Human orthopneumovirus; assay: Antiviral activity against Respiratory syncytial virus A2 infected in human Hep2 cells by Plaque reduction assay; assay type: functional, organism-based; details: A2, HEp-2
# Outline: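 Hep2 cells were infected with RSV strain A2 in the presence of compound. Plaques were detected by immunostaining after 48 h. Values are the average of at least two testing occasions.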
# [2] = Cytotoxicity against human Hep2 cells; assay type: cell-based; details: HEp-2 cells
# Outline: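 Hep2 cells were cultured in parallel with the plaque assays at compound concentrations of 0.01 nM to 100 μM. Viability was read by MTT, CellTox green or CellTiter-Glo.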
# [3] = system: Human orthopneumovirus; assay: Antiviral activity against Respiratory syncytial virus A2 by Plaque reduction assay; assay type: functional, organism-based
# Outline: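 Vero cells were infected with RSV A2 for 48 h with compound at 0.01 nM to 100 μM. Plaques were detected by immunostaining. Values are the average of at least two testing occasions.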
# [4] = molecular target: Fusion glycoprotein F0 (Human respiratory syncytial virus A (strain A2), UniProt P03420); assay: Inhibition of Respiratory syncytial virus fusion protein
# Chain of Fusion glycoprotein F0 (P03420 26-109 limits assumed): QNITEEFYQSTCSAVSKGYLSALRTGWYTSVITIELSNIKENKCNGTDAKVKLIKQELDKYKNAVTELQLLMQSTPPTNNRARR
# Chain of Fusion glycoprotein F0 (P03420 137-574 limits assumed): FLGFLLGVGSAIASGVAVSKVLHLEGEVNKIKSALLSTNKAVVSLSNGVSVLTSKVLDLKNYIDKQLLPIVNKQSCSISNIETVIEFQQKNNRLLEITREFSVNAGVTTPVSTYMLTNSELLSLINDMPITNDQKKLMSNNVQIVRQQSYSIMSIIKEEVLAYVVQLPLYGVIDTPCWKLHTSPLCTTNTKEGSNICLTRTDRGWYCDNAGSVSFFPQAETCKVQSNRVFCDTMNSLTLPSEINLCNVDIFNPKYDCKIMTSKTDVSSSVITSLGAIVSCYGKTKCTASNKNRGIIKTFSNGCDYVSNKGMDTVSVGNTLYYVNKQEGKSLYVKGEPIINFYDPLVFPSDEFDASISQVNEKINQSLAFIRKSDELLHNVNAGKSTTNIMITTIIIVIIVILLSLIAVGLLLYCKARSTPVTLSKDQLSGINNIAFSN
# Outline: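 293T cells cotransfected with codon-optimized RSV A2 F plasmid and a GAL4-responsive luciferase reporter, mixed after 24 h with a second 293T population expressing GAL4-NF-κB transactivator. Threefold serial compound dilutions present during mixing; F-mediated fusion read as luciferase after 24 h. IC₅₀ averaged over at least two testing occasions.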
# [5] = Intrinsic clearance in human liver microsomes preincubated followed by NADPH addition and measured up to 45 mins by LC-MS/MS analysis; assay type: ADME, Microsome
# [6] = Intrinsic clearance in Sprague-Dawley rat liver microsomes preincubated followed by NADPH addition and measured up to 45 mins by LC-MS/MS analysis; assay type: ADME, Microsome
# [7] = Cmax in Sprague-Dawley rat at 5 mg/kg, po administered via gavage measured after 0.02 to 24 hrs by tandem liquid chromatography/mass spectrometry; assay type: ADME, organism-based; parameters: route oral, dose 5 mg/kg, time upper 24 hrs, time lower 0.02 hrs; details: in vivo
# Outline: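 Male Sprague–Dawley rats weighing 200–250 g, 3 per route, were used. The i.v. bolus was 1 mg/kg at 1 mg/mL in 40:60 dimethylacetamide/saline. Oral gavage doses were 5 or 10 mg/kg at 5 mg/mL in 1% methyl cellulose with 0.1% Tween 80. Heparinized blood was taken at 0.02–24 h (ten time points). Plasma was analyzed by LC-MS/MS after acetonitrile precipitation.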
# [8] = Apparent permeability across apical to basolateral side in MDCK-MDR1 cells at 10 uM measured at 60 mins by LC-MS/MS analysis; assay type: ADME, cell-based, Canis lupus familiaris; details: dog
# [9] = system: Human orthopneumovirus; assay: Antiviral activity against Respiratory syncytial virus A2 infected in African green monkey Vero cells by Plaque reduction assay; assay type: functional, organism-based
# [10] = Protein binding in dog plasma assessed as unbound fraction at 5 uM by LC-MS/MS analysis based equilibrium dialysis method; assay type: ADME, cell-free, Canis lupus familiaris
# [11] = Clearance in Sprague-Dawley rat at 1 mg/kg, iv administered […] measured after 0.02 to 24 hrs by tandem liquid chromatography/mass spectrometry; assay type: ADME, organism-based; details: in vivo, time 0.02-24 hrs
# [12] = Oral bioavailability in Sprague-Dawley rat at 10 mg/kg administered via gavage measured after 0.02 to 24 hrs by tandem liquid chromatography/mass spectrometry; assay type: ADME, organism-based; details: in vivo, time 0.02-24 hrs
# Outline: (§1)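 Male Sprague–Dawley rats (200–250 g), 3 per route. IV bolus at 1 mg/kg, 1 mg/mL in 40:60 dimethylacetamide/saline; oral gavage at 5 or 10 mg/kg, 5 mg/mL in 1% methyl cellulose, 0.1% Tween 80 in water. Serial blood at 0.02–24 h (ten points) into heparin, spun at 4 °C, plasma frozen; acetonitrile protein precipitation, ESI LC-MS/MS with matrix curve and internal standards.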
# [13] = Intrinsic clearance in Beagle dog liver microsomes preincubated followed by NADPH addition and measured up to 45 mins by LC-MS/MS analysis; assay type: ADME, Canis lupus familiaris, Microsome
# [14] = Cytotoxicity against African green monkey Vero cells by MTT assay; assay type: cell-based; details: chlorocebus sabaeus
# Outline: (§2)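 Viability was assessed by MTT after culture with compound at 0.01 nM to 100 μM, run in parallel with plaque reduction assays. Values are the average of at least two testing occasions.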
# [15] = Efflux ratio of apparent permeability in MDCK-MDR1 cells at 10 uM measured at 60 mins by LC-MS/MS analysis; assay type: ADME, cell-based, Canis lupus familiaris; details: dog
# [16] = Intrinsic clearance in rat hepatocytes assessed per million cells at 3 uM measured up to 60 mins by LC-MS/MS analysis; assay type: ADME, cell-based, Hepatocyte; details: read-out: CLH
# [17] = Thermodynamic solubility in PBS at 1 to 100 uM at pH 7.4 by HPLC-UV method; assay type: physicochemical; details: dose 1-100 µM, read-out: Therm_solubility
# [18] = Volume of distribution at steady state in Sprague-Dawley rat at 1 mg/kg, iv administered […] measured after 0.02 to 24 hrs by tandem liquid chromatography/mass spectrometry; assay type: ADME, organism-based; details: in vivo, time 0.02-24 hrs, read-out: Vdss; outline: as §1
# [19] = Protein binding in rat plasma assessed as unbound fraction at 5 uM by LC-MS/MS analysis based equilibrium dialysis method; assay type: ADME, cell-free
# [20] = Protein binding in human plasma assessed as unbound fraction at 5 uM by LC-MS/MS analysis based equilibrium dialysis method; assay type: ADME, cell-free
# [21] = Apparent permeability of compound in wild type MDCK at 10 uM incubated for 1 hr by LC-MS/MS assay; assay type: ADME, Canis lupus familiaris; details: dog
# [22] = Oral bioavailability in CD1 mouse at 10 mg/kg measured after 0.03 to 24 hrs by UHPLC-TOF method; assay type: ADME, organism-based; details: in vivo, time 0.03-24 hrs
# Outline: (§3)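 Male CD-1 mice, acclimatized and individually housed, dosed IV and PO as amorphous-solid suspension. Terminal cardiac-puncture blood into heparinized tubes on wet ice, centrifuged at 4 °C within 15 min; plasma snap-frozen at −20 °C. IV arm sampled 2 min–24 h, oral arm 5 min–24 h. Plasma analysed by UHPLC-quadrupole-TOF MS.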
# [23] = Half life in human liver microsomes preincubated followed by NADPH addition and measured up to 45 mins by LC-MS/MS analysis; assay type: ADME, Microsome
# [24] = Volume of distribution at steady state in CD1 mouse at 1 mg/kg, iv measured after 0.083 to 24 hrs by UHPLC-TOF method; assay type: ADME, organism-based; details: in vivo, time 0.083-24 hrs, read-out: Vdss; outline: as §3
# [25] = system: Human orthopneumovirus; assay: Antiviral activity against Respiratory syncytial virus A2 infected in human Huh7 cells by Plaque reduction assay; assay type: functional, organism-based; details: A2, Huh-7
# Outline: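 Huh-7 cells were infected with RSV strain A2 in the presence of compound. Values are the average of at least two testing occasions.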
# [26] = Half life in CD1 mouse at 10 mg/kg, po measured after 0.083 to 24 hrs by UHPLC-TOF method; assay type: ADME, organism-based; details: in vivo, time 0.083-24 hrs
# [27] = Apparent permeability across basolateral side to apical side in MDCK-MDR1 cells at 10 uM measured at 60 mins by LC-MS/MS analysis; assay type: ADME, cell-based, Canis lupus familiaris; details: dog
# [28] = Half life in Beagle dog liver microsomes preincubated followed by NADPH addition and measured up to 45 mins by LC-MS/MS analysis
# [29] = Clearance in CD1 mouse at 1 mg/kg, iv measured after 0.083 to 24 hrs by UHPLC-TOF method; assay type: ADME, organism-based; details: in vivo, time 0.083-24 hrs
# [30] = Tmax in CD1 mouse at 10 mg/kg, po measured after 0.083 to 24 hrs by UHPLC-TOF method; assay type: ADME, organism-based; details: in vivo, time 0.083-24 hrs; outline: as §3
# [31] = Cmax in CD1 mouse at 10 mg/kg, po measured after 0.083 to 24 hrs by UHPLC-TOF method; assay type: ADME, organism-based; parameters: route oral, time 0.083-24 hrs, dose 10 mg/kg; details: in vivo
# [32] = Half life in Sprague-Dawley rat liver microsomes preincubated followed by NADPH addition and measured up to 45 mins by LC-MS/MS analysis; assay type: ADME, Microsome
# [33] = Cytotoxicity against human HepG2 cells by MTT assay; assay type: cell-based; outline: as §2
smiles,measurement,setting,value
N=C(N)c1ccc2c(c1)nc(CN1C(=O)C3(CC3)c3ccc(F)cc31)n2CCCC(F)(F)F,EC50,[1],0.5 nM
same,CC50,[2],> 20000 nM
N=C(N)NCc1ccc2c(c1)nc(CN1C(=O)C3(CC3)c3ccc(F)cc31)n2CCCC(F)(F)F,EC50,[1],21.1 nM
same,CC50,[2],> 20000 nM
CC(C)CCn1c(CN2C(=O)C3(CC3)c3ccncc32)nc2cc(CN)ccc21,EC50,[3],2.1 nM
same,IC50,[4],0.9 nM
CC(C)CCn1c(CN2C(=O)C3(CC3)c3ccc(F)cc32)nc2cc(CN)ccc21,intrinsic clearance (CLint),[5],50.7 µL/min
same,Microsomal intrinsic clearance,[6],45 µL/min
same,Cmax,[7],44.2 ng/mL
same,Papp,"[8]; mdck-mdr1, 1 h, 10 µM",0.75 10^-6 cm/s
same,EC50,[9],0.8 nM
same,fraction unbound at 5 µM,[10],0.151
same,clearance,[11],174 mL/min/kg
same,bioavailability,[12],25%
same,intrinsic clearance,[13],6.23 µL/min
same,CC50,[14],3000 nM
same,Ratio,"[15]; mdck-mdr1, 1 h, 10 µM",88
same,hepatocyte CLint at 3 µM,[16],43.1 µL/min/1e6 cells
same,solubility thermodynamic,[17],176 µM
same,Vd,[18],54.3 L/kg
same,fraction unbound at 5 µM,[19],0.333
same,fraction unbound at 5 µM,[20],0.184
NC(=O)c1ccc2c(c1)nc(CN1C(=O)C3(CC3)c3ccc(F)cc31)n2CCCC(F)(F)F,EC50,[1],13.7 nM
same,CC50,[2],> 20000 nM
CC(C)CCn1c(CN2C(=O)C3(CC3)c3cc(F)ccc32)nc2cc(CN)ccc21,intrinsic clearance (CLint),[5],344 µL/min
same,Microsomal intrinsic clearance,[6],< 29 µL/min
same,EC50,[9],4.2 nM
same,fraction unbound at 5 µM,[10],0.15
same,"Papp at 1 h, 10 µM",[21],7.3 ×10⁻⁶ cm/s
same,intrinsic clearance,[13],< 29 µL/min
same,CC50,[14],7600 nM
same,fraction unbound at 5 µM,[19],0.19
same,fraction unbound at 5 µM,[20],0.11
NCc1ccc2c(c1)nc(CN1C(=O)C3(CC3)c3ccc(F)cc31)n2C1CCC(O)CC1 (stereo unspecified),intrinsic clearance (CLint),[5],4.6 µL/min
same,Microsomal intrinsic clearance,[6],9.4 µL/min
same,bioavailability,[22],4.4%
same,half-life,[23],5 h
same,Vd,[24],3.8 L/kg
same,EC50,[25],1.6 nM
same,half-life,[26],0.9 h
same,"Papp B→A at 1 h, 10 µM",[27],2.8 ×10⁻⁶ cm/s
same,"Papp A→B at 1 h, 10 µM",[8]; MDCK-MDR1,0.1 ×10⁻⁶ cm/s
same,half-life,[28],4.6 h
same,clearance,[29],82.7 mL/min/kg
same,Tmax,[30],6 min
same,Cmax,[31],47.8 ng/mL
same,half-life,[32],2.45 h
same,intrinsic clearance,[13],5.02 µL/min
same,"efflux ratio at 1 h, 10 µM",[15]; MDCK-MDR1,21
same,solubility thermodynamic,[17],313 µM
same,CC50,[33],> 25000 nM
